The source of these data is ChEMBL document CHEMBL1152902, “Synthesis, antifungal activities and 3D-QSAR study of N-(5-substituted-1,3,4-thiadiazol-2-yl)cyclopropanecarboxamides” (2009).

Common to all, as to assay type: functional
Experiment [1] has as its system Sclerotinia sclerotiorum. As to the kind of experiment: Antifungal activity against Sclerotinia sclerotiorum (Lib.) de Bary at 500 ug/ml relative to control. An outline of the steps:
(§1)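 Pot culture test run as in the cited reference, with series compounds screened against five fungi: S. sclerotiorum (Lib.) de Bary, R. solani, F. oxysporum, C. cassiicola and B. cinerea. Culture plates were held at (24 ±1) °C. Commercial fungicides (dimehachlon, jinggangmycin, thiophanate methyl, chlorothalonil, pyrimethanil) served as controls under the same conditions.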

Experiment [2] concerns Fusarium oxysporum. The experiment can be described thus: Antifungal activity against Fusarium oxysporum at 500 ug/ml relative to control. Put shortly:
as §1

The subject of experiment [3] is Corynespora cassiicola. The experiment can be described thus: Antifungal activity against Corynespora cassiicola at 500 ug/ml relative to control. Put shortly: as §1
Experiment [4] relates to Rhizoctonia solani. The experiment can be described thus: Antifungal activity against Rhizoctonia solani at 500 ug/ml relative to control. An outline of the steps:
as §1

In experiment [5] the test system is Botrytis cinerea. As to the kind of experiment: Antifungal activity against Botrytis cinerea at 500 ug/ml relative to control. An outline of the steps:
as §1

Consider `CC(C)c1nnc(NC(=O)C2CC2)s1`, for which the inhibition at 500 µg/mL came to 47.7% in experiment [1]; 20% in experiment [2]; 29.3% in experiment [3]; 11% in experiment [4]; 42% in experiment [5].
In the same order, the values of `O=C(Nc1nnc(C2CC2)s1)C1CC1` are 26.7%, 37%, 13.3%, 21% and 66.6%.
For `O=C(Nc1nnc(-c2ccc([N+](=O)[O-])cc2)s1)C1CC1`, in that order: 43.1%, 13%, 18.6%, 16% and 30.3%.
As to `COc1ccc(-c2nnc(NC(=O)C3CC3)s2)cc1`, the inhibition at 500 µg/mL in experiment [1] was 33%; in experiment [2], 12%; in experiment [3] it was 33.3%; in experiment [4], -9%; in experiment [5], 79.4%.
For `O=C(Nc1nncs1)C1CC1`, in that order: 24%, 17%, 22.5%, 37% and 83.7%.
In the same order, the values of `Cc1nnc(NC(=O)C2CC2)s1` are 23%, 84%, 52.4%, 5% and 67.5%.
In the case of `CCCc1nnc(NC(=O)C2CC2)s1`, the inhibition at 500 µg/mL in experiment [1] amounted to 40%; in experiment [2], 1%; in experiment [3] it was 46.6%; in experiment [4] it was 35%; in experiment [5] it was 57.9%.
Regarding `O=C(Nc1nnc(-c2ccc(Cl)cc2)s1)C1CC1`, the inhibition at 500 µg/mL was 23.9% in experiment [1]; 28% in experiment [2]; 19.7% in experiment [3]; 62% in experiment [4]; 13.5% in experiment [5].
In the same order, the values of `Cc1cccc(-c2nnc(NC(=O)C3CC3)s2)c1` are 20%, 11%, 8.38%, 39% and 90.7%.
For the compound `CCc1nnc(NC(=O)C2CC2)s1`, the inhibition at 500 µg/mL in experiment [1] was determined as 51.7%; in experiment [2], 10%; in experiment [3], 49.7%; in experiment [4] it was 23%; in experiment [5] it was 32.1%.
In the same order, the values of `O=C(Nc1nnc(-c2ccccc2F)s1)C1CC1` are 23%, 84%, 68.3%, 5% and 67.5%.
In the same order, the values of `O=C(Nc1nnc(-c2ccccc2)s1)C1CC1` are 24%, 16%, 17.4%, 9% and 80.5%.
Take `CCCCc1nnc(NC(=O)C2CC2)s1`: the inhibition at 500 µg/mL is 10.3% in experiment [1]; 2% in experiment [2]; 21.9% in experiment [3]; 44% in experiment [4]; 26% in experiment [5].
In the same order, the values of `Cc1ccccc1-c1nnc(NC(=O)C2CC2)s1` are 37.5%, 21%, 50.8%, 36% and 75.1%.
As for `O=C(Nc1nnc(-c2ccccc2Cl)s1)C1CC1`, the inhibition at 500 µg/mL in experiment [1] is 25.5%; in experiment [2], 91%; in experiment [3], 21.4%; in experiment [4], 44%; in experiment [5] it was 35.1%.
On to `N#Cc1c(Cl)c(Cl)c(Cl)c(C#N)c1Cl` [CHLOROTHALONIL], for which the inhibition at 500 µg/mL in experiment [3] was 86.4%.
For `O=C1CCC(=O)N1c1cc(Cl)cc(Cl)c1` [DIMETHACHLON], in experiment [1], the inhibition at 500 µg/mL is 96.7%.
For the compound `Cc1cc(C)nc(Nc2ccccc2)n1` [PYRIMETHANIL], in experiment [5], the inhibition at 500 µg/mL was determined as 99.2%.
For `COC(=O)NC(=S)Nc1ccccc1NC(=S)NC(=O)OC` [THIOPHANATE METHYL], the inhibition at 500 µg/mL in experiment [2] is 97%.

A word on the inhibition: it is the change of the read-out against control, counted positive when it falls.
